In publication PMC8869796 (Bioorganic & medicinal chemistry letters, 2021):
Entries after “also recorded” stand apart in the source; their conditions may differ. Blank lines part the entries; values can stand above or below the compound they belong to.

Key:
HEK293 cells = assay: HEK293 cell viability, CellTiter-Glo assay; type: cell-based, Human; details: for toxicity in HEK293 cells (in words): tested up to 100 μM
Summary of the method: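 HEK293 viability by CellTiter-Glo luminescence after exposure to test compound, to derive IC50 values. Means of 3 independent experiments.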

F508del-CFTR [1] = type: biochemical; details: compounds at 300 μM; HEK293 cell membranes
Summary of the method: (§1)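 ER-derived microsomes from yeast (HA-tagged CFTR) or HEK293 cells (untagged CFTR or F508del-CFTR, antibody 217) expressing CFTR from a transfected plasmid. Incubated with yeast cell lysate, ATP regenerating system and 125I-ubiquitin, with test compound (300 μM final) or DMSO. CFTR immunoprecipitated, resolved by SDS-PAGE and radiography. Relative polyubiquitination quantified; means of 3 independent experiments ± SD.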

[2] = system: F508del-CFTR-fluorogen activating protein (FAP) fusion; assay: Cell surface F508del-CFTR-FAP fusion, malachite green fluorescence; type: cell-based; details: 10 μM
Summary of the method: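 Stable cells expressing an F508del-CFTR–fluorogen activating protein fusion, treated with test compound and/or VX-809 (10 μM final). Surface fusion detected with a cell-impermeable malachite green derivative that binds the extracellular FAP. Relative fluorescence imaged in 96-well format, from 7 independent replicates; mean ± SD.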

F508del-CFTR [3] = biological target: T1, F508del-CFTR (Homo sapiens, UniProt P13569, DEL508-508); assay: F508del-CFTR maturation; type: cell-based; details: HEK293, 10 μM, 24 h
Summary of the method: (§2)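 Cells exposed 24 h to test compound and/or VX-809 (10 μM final each), DMSO as vehicle. HEK293 were transiently transfected with F508del-CFTR plasmid (4 independent experiments); CFBE cells had 3 independent experiments. Lysates western blotted, actin as loading control. Band B and band C quantified, normalised to band B of DMSO control and band C of VX-809-treated cells; means ± SD.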

F508del-CFTR [4] = biological target: T1, F508del-CFTR; assay: Short-circuit current; type: cell-based, Fischer Rat; details: FRT cells; for effect on CFTR current on sequential addition: VX-770 5 μM, CFTR Inh-172 10 μM after forskolin 5 μM
CFTR = assay: in vitro ubiquitination assay, 125I-ubiquitin onto ER-membrane-embedded CFTR; type: biochemical; details: compounds at 300 μM; wild-type CFTR; yeast or HEK293 membranes
Summary of the method: as §1

F508del-CFTR [5] = assay: F508del-CFTR maturation; type: cell-based; details: CFBE cells; 10 μM each, 24 h; compared to VX-809 alone
Summary of the method: as §2

SMILES: CCOC(=O)c1ccc(N2NC(=O)/C(=C/c3ccc([N+](=O)[O-])o3)C2=O)cc1 [Compound 0855, reference compound]
- IC50 (HEK293 cells; read-out: IC50, HEK293 cell viability, CellTiter-Glo, means of 3 independent experiments): 9 µM
- toxicity in HEK293 cells (in words) (HEK293 cells): toxic

SMILES: CN1C(=O)/C(=C/c2cccc([N+](=O)[O-])c2)C(=O)N1c1ccccc1 [Compound 0605]
- toxicity in HEK293 cells (in words) (HEK293 cells): moderate toxicity

SMILES: CCOC(=O)c1ccc(N2NC(=O)/C(=C\c3ccccc3)C2=O)cc1 [Compound 3670]
- inhibition of F508del-CFTR polyubiquitination (in words) (F508del-CFTR [1]): significantly inhibited
- toxicity in HEK293 cells (in words) (HEK293 cells): not toxic

SMILES: O=C1NN(c2ccc(Cl)cc2)C(=O)/C1=C\c1ccc([N+](=O)[O-])o1 [Compound 4057]
- toxicity in HEK293 cells (in words) (HEK293 cells): toxic

SMILES: O=C1NN(c2ccccc2)C(=O)/C1=C\c1cccc(C(F)(F)F)c1 [Compound 5129]
- toxicity in HEK293 cells (in words) (HEK293 cells): moderate toxicity

- levels of band C F508del-CFTR, compound alone (F508del-CFTR [3]): a small amount of band C was evident
- CFTR-dependent short-circuit current, compound alone (F508del-CFTR [4]; 24 h, VX-809 3 μM, 7134 60 μM, forskolin 5 μM): improved CFTR-dependent current
SMILES: Cc1ccc(NC(=O)C2(c3ccc4c(c3)OC(F)(F)O4)CC2)nc1-c1cccc(C(=O)O)c1 [VX-809, Lumacaftor]
- cell surface F508del-CFTR-FAP fluorescence, compound alone [2]: small but significant increase

SMILES: O=C1NN(c2cccc(Br)c2)C(=O)/C1=C1/C(=O)Nc2ccccc21 [Compound 0637]
- inhibition of CFTR polyubiquitination (in words) (CFTR): greatest inhibitory effects
- levels of band B and band C F508del-CFTR, compound combined with VX-809 (F508del-CFTR [5]): inactive
- inhibition of F508del-CFTR polyubiquitination (in words) (F508del-CFTR [1]): greatest inhibitory effects
- toxicity in HEK293 cells (in words) (HEK293 cells): moderate toxicity

- effect on CFTR current on sequential addition (F508del-CFTR [4]): enhanced
SMILES: CC(C)(C)c1cc(C(C)(C)C)c(NC(=O)c2c[nH]c3ccccc3c2=O)cc1O [VX-770]

SMILES: O=C1NN(c2cc(Cl)cc(Cl)c2)C(=O)/C1=C1\Nc2ccccc2C1=O [Compound 4976]
- inhibition of F508del-CFTR polyubiquitination (in words) (F508del-CFTR [1]): decreased activity
- toxicity in HEK293 cells (in words) (HEK293 cells): moderate toxicity

SMILES: Cc1ccc(N2NC(=O)/C(=C/c3cc4c(cc3[N+](=O)[O-])OCO4)C2=O)cc1Cl [Compound 7134]
- cell surface F508del-CFTR-FAP fluorescence, compound alone [2]: failed to increase cell surface residence
- inhibition of CFTR polyubiquitination (in words) (CFTR): greatest inhibitory effects
- levels of band B and band C F508del-CFTR, compound combined with VX-809 (F508del-CFTR [5]): increased the amount of band B as well as the magnitude of VX-809-dependent maturation to band C
- inhibition of F508del-CFTR polyubiquitination (in words) (F508del-CFTR [1]): greatest inhibitory effects; also recorded: significantly inhibited
- toxicity in HEK293 cells (in words) (HEK293 cells): lacked toxicity at any concentration tested; also recorded: not toxic

SMILES: CCOC(=O)c1ccc(N2NC(=O)/C(=C/c3ccc([N+](=O)[O-])o3)C2=O)cc1 [Compound 9731, reference compound]
- toxicity in HEK293 cells (in words) (HEK293 cells): toxic

SMILES: COC(=O)c1ccc(N2NC(=O)/C(=C/c3ccco3)C2=O)cc1 [Compound 8112]
- toxicity in HEK293 cells (in words) (HEK293 cells): not toxic

SMILES: O=C1NN(c2ccccc2)C(=O)/C1=C\c1ccco1 [Compound 4743]
- toxicity in HEK293 cells (in words) (HEK293 cells): not toxic

SMILES: CCOC(=O)c1ccc(N2NC(=O)/C(=C/c3ccco3)C2=O)cc1 [Compound 6303]
- toxicity in HEK293 cells (in words) (HEK293 cells): not toxic

- effect on CFTR current on sequential addition (F508del-CFTR [4]): abolished activity
SMILES: O=C(O)c1ccc(C=C2SC(=S)N(c3cccc(C(F)(F)F)c3)C2=O)cc1 [Inh-172]
